From paper PMC10209631 (RSC Advances, 2023)
Read-outs that look alike come from different tables or passages of the source.

Assays:
[1] = system: HepG2; assay: Antiproliferative activity; format: cell-based; details: Homo sapiens, HepG2, 48 h, read-out: antiproliferative activity IC50, HepG2
[2] = system: normal fibroblasts (WI-38); assay: Cytotoxicity; details: for IC50: read-out: IC50, normal fibroblasts WI-38; for selectivity index (SI): SI = WI-38 IC50/IC50 against cancer cells; for toxicity to the normal fibroblasts (in words): WI-38 versus cancer cells
[3] = system: MCF-7 cells; assay: Apoptosis assay by annexin V-PI; format: cell-based, human; details: MCF7, IC50 concentration, 48 h; for necrotic cells (upper left quadrant, UL): DMSO 0.1%
Summary of the method: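 MCF-7 cells seeded at 1 × 10⁵ cells per mL and held overnight at 37 °C, 5% CO₂. Test compound or DMSO added in fresh medium for 48 h. Cells trypsinized, washed twice in PBS, and stained 15 min with annexin V-FITC plus propidium iodide in binding buffer. Flow cytometry scored early apoptotic (LR), late apoptotic (UR) and necrotic (UL) quadrants.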

[4] = system: MCF-7 cells; assay: Cell cycle analysis; format: cell-based, human; details: MCF7, IC50 concentration, 48 h

Row | Compound | IC50 [1] [µM] | IC50 ([2]; Homo sapiens, WI-38, 48 h) [µM] | selectivity index (SI) [2] | further results
1 | N#CCC(=O)Nc1nnc(NC(=O)c2ccccc2)s1 [Compound 3, N-(5-(2-Cyanoacetamido)-1,3,4-thiadiazol-2-yl)benzamide] | 31.3 ± 5.1 | 37.4 ± 2.5 | 1.2 | –
2 | Nc1nnc(NC(=O)c2ccccc2)s1 [Compound 2, N-(5-Amino-1,3,4-thiadiazol-2-yl)benzamide] | 14.1 ± 1.5 | 17.6 ± 4.1 | 1.0 | –
3 | N#CC(C(=O)Nc1nnc(NC(=O)c2ccccc2)s1)=C1SCCN1c1ccccc1 [Compound 14, N-(5-(2-Cyano-2-(3-phenylthiazolidin-2-ylidene)acetamido)-1,3,4-thiadiazol-2-yl)benzamide] | > 100 | 53.8 ± 3.4 | 0.8 | –
4 | N-(5-(2-Cyano-2-(4,6-dioxo-1-phenylpiperidin-2-ylidene)acetamido)-1,3,4-thiadiazol-2-yl)benzamide [Compound 13] | – | – | 0.5 | IC50 ([2]; MTT, 48 h, mean ±SEM, three independent experiments): 23.6 ± 3.2 µM
5 | Cc1cc(-c2ccccc2)n(-c2nnc(NC(=O)c3ccccc3)s2)c(=O)c1C#N [Compound 10, N-(5-(3-Cyano-4-methyl-2-oxo-6-phenylpyridin-1(2H)-yl)-1,3,4-thiadiazol-2-yl)benzamide] | 19.4 ± 1.5 | > 100 | 1.7 | –
6 | N#CC(C(=O)Nc1nnc(NC(=O)c2ccccc2)s1)=C1Nc2ccccc2O1 [Compound 19, N-(5-(2-(Benzo[d]oxazol-2(3H)-ylidene)-2-cyanoacetamido)-1,3,4-thiadiazol-2-yl)benzamide] | 19.4 ± 1.5 | 60.3 ± 3.7 | 6.1 | necrotic cells (upper left quadrant, UL) [3]: 15%; early apoptosis (lower-right quadrant, LR) ([3]; DMSO 3.2%): 15%; cells arrested at G2/M ([4]; DMSO 4.6%): 23.3%
7 | N#CC(C(=O)Nc1nnc(NC(=O)c2ccccc2)s1)=C1SC(=O)CN1c1ccccc1 [Compound 12, N-(5-(2-Cyano-2-(5-oxo-3-phenylthiazolidin-2-ylidene)acetamido)-1,3,4-thiadiazol-2-yl)benzamide] | 69.5 ± 6.5 | > 100 | – | –
8 | N=c1oc2ccccc2cc1C(=O)Nc1nnc(NC(=O)c2ccccc2)s1 [Compound 4, N-(5-Benzamido-1,3,4-thiadiazol-2-yl)-2-imino-2H-chromene-3-carboxamide] | 48.5 ± 2.9 | 29.4 ± 2.2 | 1.3 | toxicity to the normal fibroblasts (in words) [2]: toxic to the normal fibroblasts
9 | N#CC(C(=O)Nc1nnc(NC(=O)c2ccccc2)s1)=C1Nc2ccccc2N1 [Compound 18, N-(5-(2-Cyano-2-(1,3-dihydro-2H-benzo[d]imidazole-2-ylidene)acetamido)-1,3,4-thiadiazol-2-yl)benzamide] | 47.3 ± 8.2 | > 100 | 1.5 | –
10 | N#CC(C(=O)Nc1nnc(NC(=O)c2ccccc2)s1)=C1Oc2cccnc2O1 [Compound 20, N-(5-(2-([1,3]dioxolo[4,5-b]pyridin-2-ylidene)-2-cyanoacetamido)-1,3,4-thiadiazol-2-yl)benzamide] | 29.6 ± 3.1 | 42.7 ± 2.7 | 1.5 | –
11 | Cc1cc(C)n(-c2nnc(NC(=O)c3ccccc3)s2)c(=O)c1C#N [Compound 9, N-(5-(3-Cyano-4,6-dimethyl-2-oxopyridin-1(2H)-yl)-1,3,4-thiadiazol-2-yl)benzamide] | 39.1 ± 2.7 | 50.4 ± 0.9 | 2.5 | –
12 | COc1cccc2c1C(=O)c1c(O)c3c(c(O)c1C2=O)C[C@@](O)(C(=O)CO)C[C@@H]3O[C@H]1C[C@H](N)[C@H](O)[C@H](C)O1 [DOX, Doxorubicin, reference compound] | 4.5 ± 0.2 | – | – | –
13 | N#Cc1c(Nc2ccccc2)n2nc(NC(=O)c3ccccc3)sc2nc1=O [Compound 15, N-(6-Cyano-7-oxo-5-(phenylamino)-7H-[1,3,4]thiadiazolo[3,2-a]pyrimidin-2-yl)benzamide] | 16.8 ± 1.7 | 19.4 ± 1.5 | 1.4 | –
14 | CSC(SC)=C(C#N)C(=O)Nc1nnc(NC(=O)c2ccccc2)s1 [Compound 17, N-(5-(2-Cyano-3,3-bis(methylthio)acrylamido)-1,3,4-thiadiazol-2-yl)benzamide] | 12.5 ± 1 | 81.2 ± 4.1 | 6.0 | –
15 | O=C(Nc1nnc(NC(=O)c2cc3ccccc3oc2=O)s1)c1ccccc1 [Compound 5, N-(5-Benzamido-1,3,4-thiadiazol-2-yl)-2-oxo-2H-chromene-3-carboxamide] | 63.9 ± 8.9 | 91.2 ± 4.6 | 1.5 | –
16 | N#CC(C(=O)Nc1nnc(NC(=O)c2ccccc2)s1)C(=S)Nc1ccccc1 (centres unmarked) [Compound 16, N-(5-(2-Cyano-3-(phenylamino)-3-thioxopropanamido)-1,3,4-thiadiazol-2-yl)benzamide] | 14.7 ± 2.3 | 85.9 ± 1.9 | 4.1 | –

The next lines start with results.

Row | IC50 [1] [µM] | Compound | IC50 ([2]; Homo sapiens, WI-38, 48 h) [µM] | selectivity index (SI) [2] | further results
17 | 16.3 ± 1.8 | N#CC(=Cc1ccco1)C(=O)Nc1nnc(NC(=O)c2ccccc2)s1 [Compound 7c, N-(5-(2-Cyano-3-(furan-2-yl)acrylamido)-1,3,4-thiadiazol-2-yl)benzamide] | 22.6 ± 3 | 0.8 | –
18 | 6.34 ± 0.9 | N#CC(=Cc1ccc(Cl)cc1Cl)C(=O)Nc1nnc(NC(=O)c2ccccc2)s1 [Compound 7a, N-(5-(2-Cyano-3-(2,4-dichlorophenyl)acrylamido)-1,3,4-thiadiazol-2-yl)benzamide] | 9.18 ± 3.6 | 1.5 | toxicity to the normal fibroblasts (in words) [2]: toxic to the normal fibroblasts
19 | 15.9 ± 1.3 | COc1ccc(C=C(C#N)C(=O)Nc2nnc(NC(=O)c3ccccc3)s2)cc1 [Compound 6b, N-(5-(2-Cyano-3-(4-methoxyphenyl)acrylamido)-1,3,4-thiadiazol-2-yl)benzamide] | 50.4 ± 0.9 | 4.9 | induction of apoptosis (in words) [3]: did not induce apoptosis; necrotic cells (upper left quadrant, UL) [3]: 12.5%; sub-G1 percent of cells ([4]; DMSO 7.4%): 53.6%
20 | 21.3 ± 3.7 | COc1cc(C=C(C#N)C(=O)Nc2nnc(NC(=O)c3ccccc3)s2)ccc1O [Compound 7f, N-(5-(2-Cyano-3-(4-hydroxy-3-methoxyphenyl)acrylamido)-1,3,4-thiadiazol-2-yl)benzamide] | 14.5 ± 0.3 | 0.9 | –
21 | 66.1 ± 3.5 | N#CC(=Cc1cccs1)C(=O)Nc1nnc(NC(=O)c2ccccc2)s1 [Compound 7d, N-(5-(2-Cyano-3-(thiophen-2-yl)acrylamido)-1,3,4-thiadiazol-2-yl)benzamide] | 12.3 ± 1.2 | 0.4 | toxicity to the normal fibroblasts (in words) [2]: toxic to the normal fibroblasts
22 | 14.7 ± 2.1 | N#CC(=Cc1ccc(Cl)cc1)C(=O)Nc1nnc(NC(=O)c2ccccc2)s1 [Compound 7b, N-(5-(3-(4-Chlorophenyl)-2-cyanoacrylamido)-1,3,4-thiadiazol-2-yl)benzamide] | 42.1 ± 2.7 | 2.4 | –
23 | 56.3 ± 7.8 | N#CC(=Cc1ccc([N+](=O)[O-])cc1)C(=O)Nc1nnc(NC(=O)c2ccccc2)s1 [Compound 7e, N-(5-(2-Cyano-3-(4-nitrophenyl)acrylamido)-1,3,4-thiadiazol-2-yl)benzamide] | 23.4 ± 3.6 | 0.4 | –
